Reference: the EternaBench riboswitch data

Tested on: MS2 coat protein
Test: apparent Kd, MS2 coat protein; higher = weaker binding; RNA-MaP array
Method in brief: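 RNA designs were transcribed from sequenced DNA templates on an Illumina sequencing chip and then incubated at room temperature with fluorescently labeled MS2 coat protein at 1.5 nM to 3 μM, with or without input ligand, in Tris-HCl pH 7.5 buffer containing KCl, MgCl2, BSA, DTT, tRNA and Tween20. Incubation lasted 0.8–1.5 h at the lowest protein concentrations and 10–20 min at the highest. Apparent Kd is the median of binding-curve fits made for each cluster. Designs measured on fewer than 10 clusters were excluded.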

[1] = designed as: ON switch for tryptophan, no ligand
[2] = ligand present: tryptophan, designed as: ON switch for tryptophan
[3] = designed as: ON switch for flavin mononucleotide, no ligand
[4] = ligand present: flavin mononucleotide, designed as: ON switch for flavin mononucleotide
[5] = designed as: OFF switch for flavin mononucleotide, no ligand
[6] = ligand present: flavin mononucleotide, designed as: OFF switch for flavin mononucleotide
[7] = designed as: ON switch for theophylline, no ligand
[8] = ligand present: theophylline, designed as: ON switch for theophylline

Sequence | apparent Kd [3] [µM] | apparent Kd [4] [µM] | apparent Kd [5] [µM] | apparent Kd [6] [µM] | further results
UCCGCGGAGACGGCCGCCACUGAGUGAGAAGUCGUGCUCUAACUACAUGAGGAUCACCCAUGUCCCAGGACCGGGUCGAAGUGUU | – | – | – | – | apparent Kd [1]: 0.214 µM; apparent Kd [2]: 0.103 µM
CGCCCUAAAGAUAAGGAUAUUCAGUUAGUAACAUGAGGAUCACCCAUGUGCACAUUUCACUUGAUGAAGAAGGUAUCUGGAACAUU | 0.00827 | 0.0061 | – | – | –
GUCUGGUCAGGAUAUUCGAGGUGUAACAUGAGGAUCACCCAUGUUUCUUAGCUAGAGGCCGAAGAAGGGACGGGUA | – | – | 0.0114 | 0.0101 | –
CGCCUACAGGUGUACUAUUGUGGUGAAGAUACCAGAUAGCCCAAUAUCCCUUGGCAGCUUCAGACAUGAGGAUCACCCAUGUAUC | – | – | – | – | apparent Kd (designed as: OFF switch for theophylline, no ligand): 0.0155 µM; apparent Kd (ligand present: theophylline, designed as: OFF switch for theophylline): 0.0276 µM
GCUGCCUGGACAUGAGGAUCACCCAUGUGGACAAUACUGGCUUAGGAUAUUUGAUUGAAGUUUGGAAAGAAGGAAGCAUACAGC | – | – | 0.00917 | 0.00814 | –
AACAGUAUUAUAGAUACCAGCAGGUCAUAAGACAUGAGGAUCACCCAUGUGAAUGAGGUAUGCCCUUGGCAGCUAUGAGGUCCUC | – | – | – | – | apparent Kd [7]: 0.173 µM; apparent Kd [8]: 0.128 µM
CUUCUUCGUGCAGGAUAUAAGGGAACACGAUGACAUGAGGAUCACCCAUGUUCUAUAAGCAGGCUUUAGAAGGGCAUUUUGGAU | 0.0271 | 0.0201 | – | – | –
UAGUAGUAAGGAUAUGCGGCACCGACGCCUCCGAACCGCGGGCAGAAGGUACAUGAGGAUCACCCAUGUGGGUA | – | – | 0.169 | 0.116 | –
GGUGAUUUCCGACGUUUACAUGAGGAUCACCCAUGUAGGUAGAAGGAUAUGUGUAAAAUUGAUAAACAGAAGGUCUUCCGAAUA | – | – | 0.0122 | 0.0493 | –
UCUCUUAAAGCAGGAUAUGAAAUCCACCAGGAAUCAGAAGGGCUCAACGUUACAUGAGGAUCACCCAUGUCCCUUAUGACAAUA | – | – | 0.00783 | 0.00935 | –
AAAACAUGAGGAUCACCCAUGUUGAUCAAACACCAGACCAAGAGAAGGAUCAGCACCGAGUGAUGAAAGGAUAUCUAUUAACGG | 0.0392 | 0.0238 | – | – | –
AGAAGGGACGAGAAGGUACGAUCGAGUAAACUAUGAUAUGGGCACAUGAGGAUCACCCAUGUAUGUAAGGAUAUCGCAUCUCCA | 0.0505 | 0.0411 | – | – | –
ACCUUACAUGAGGAUCACCCAUGUCGUGAUACCAGAAACCACGUAUUCCCUUGGCAGCACACCCGUGAUGAGAUUGUCGGUUUUG | – | – | – | – | apparent Kd [7]: 0.0574 µM; apparent Kd [8]: 0.088 µM
AGUCUUCUCGUAAGGAUAUUUAGGAAUUCAUCUCCAAAGAAGGUACAUGAGGAUCACCCAUGUGAAGGGCUUUU | – | – | 0.0128 | 0.0248 | –
CGGCAGAAAGUGAGGAUAUCGGUUGUAUGAGGAGACGAGAAGGCACAUGAGGAUCACCCAUGUUAGUAGUCCAC | – | – | 0.00954 | 0.0088 | –
AAUUGUGCAGGAUAUUCACAGGUGAACAUGAGGAUCACCCAUGUAGCAUGAGGUGUAAUCGAAGAAGGGCAGGUCC | – | – | 0.109 | 0.0728 | –
GAACCCAAGGUGAGGAUAUUCGAAGCAACAAAAGGGAAGAAGGCACAUGAGGAUCACCCAUGUAAGAAAGAUAA | – | – | 0.00835 | 0.00952 | –
GACUACAUAGUCAGGAUAUGUGAUUAAUAAUAUCAACAGAAGGGACAUGAGGAUCACCCAUGUGUGCGAGUGGA | – | – | 0.0145 | 0.0332 | –
AACAGACGAGACGAUACCAGUCUCUUAGCGCACAUGAGGAUCACCCAUGUUGGCAAGCUCGACCCUUGGCAGCGUACCUUUGAUC | – | – | – | – | apparent Kd [7]: 0.0244 µM; apparent Kd [8]: 0.014 µM
GGACGCCAUAUAGAGGAUAUUAAUGUCGACACAUGAGGAUCACCCAUGUCCCACUCGGGCGAACAUAAGAAGGCUAAUCAGACGUA | 0.0145 | 0.0105 | – | – | –
GCAUAGUAAAAUGAUACCAGAGUCAAAACAGACAUGAGGAUCACCCAUGUGCAUAUACAACUCCCUUGGCAGCAUUAAAACGGGA | – | – | – | – | apparent Kd [7]: 0.0171 µM; apparent Kd [8]: 0.013 µM

Sequence | apparent Kd [3] [µM] | apparent Kd [4] [µM] | apparent Kd [5] [µM] | apparent Kd [6] [µM] | further results
UGAAAUUUGGAGAAGGGACGCACGUGGUAGUGGCUACAUGAGGAUCACCCAUGUUAAUUGAUCAGUCAGGAUAUCCGGUUGUUC | – | – | 0.0181 | 0.0221 | –
UGGCCAGAACCUUUUGUGGCCACAUGAGGAUCACCCAUGUGCGAGGAUAUCCCAUCCGGUCCGGCGGAGAAGGCGCGUAUCGGC | 0.0344 | 0.0301 | – | – | –
UAGUAUGGCACAGGAUAUACAAUUAAUAUGCGGGUAGAAGGGUGGUAUCGACAUGAGGAUCACCCAUGUUAGGAAGAAACACAC | 0.134 | 0.0782 | – | – | –
GCACUUAUAGCAGGAUAUCUUUAAACACCGAAAGGUAGCGGUACAUGAGGAUCACCCAUGUCAACAGAGAAGGGCUCAUAGUCU | 0.0111 | 0.00863 | – | – | –
ACUCCACAUGAGGAUCACCCAUGUUAUAAGUAGGUAGGAUAUCACACAAACUUACAUGGAUGAGAAGGACCGGUCC | 0.328 | 0.21 | – | – | –
AGAAUGACAAAAUUGCAACAUGAGGAUCACCCAUGUGAUACAAGAAGGACAAACCGCUCAAGAGUGUAGGAUAUUGUGGAAAUC | 0.0256 | 0.0196 | – | – | –
CUCGUUUAAGAGGAUAUUUCGUCCGCUCUCGGGAAAGAAGGCUUGACAUGAGGAUCACCCAUGUAUACGUUGGA | – | – | 0.00946 | 0.0139 | –
AUAACACAUGAGGAUCACCCAUGUAAGGAUAUAGUAGCAAUGGAAAGAAAUCUAUCCUCUAGAAGGUACACGGC | – | – | 0.0185 | 0.0153 | –
GGAAAACACAAGAAGGCGUCGGACUGGGCGAGACGAGGAUAUUGUAGCUCUAAUCGUGGACAGACAUGAGGAUCACCCAUGUCG | 0.00793 | 0.00618 | – | – | –
CGUAUACAUGAGGAUCACCCAUGUACUCCCGUGUAAGGCGAGAAGGAUAUGUUCCCGGCUACUUAACAGAAGGUCUUGGCGCUU | – | – | 0.0149 | 0.0112 | –
AGAUUUGCAGGAUAUACCGGUACAAACAUGAGGAUCACCCAUGUAACGCAUGGUCAGUGAGUAGAAGGGCACGUAG | – | – | 0.0314 | 0.024 | –
UUACACAUGAGGAUCACCCAUGUCUGGGAGCGAGGACCGGUACGGCCGCCACUCGAAUUGUCAGGGCUAUGCCGGACGAUGCAUC | – | – | – | – | apparent Kd [1]: 0.0171 µM; apparent Kd [2]: 0.0211 µM
GCGGUACAUGAGGAUCACCCAUGUGAUUUAACAGGUUUCAUCAGAAGGACUCACGGUUUGCGACAGUAGGAUAUGAAGGGUAAG | 0.0346 | 0.0246 | – | – | –
GCAAUUUGACGAGGAUAUGGUCUAUUUUUUUACCCAGAAGGCGUCGCCCACAUGAGGAUCACCCAUGUUCAUGGAUAGGAAAUA | – | – | 0.0119 | – | –
CCAGGUUGAAUAGGAUAUCGAGUCCGUCACAUGAGGAUCACCCAUGUAUGCCAAGCUAGAGCGUGCGAGAAGGAUUAGGCCAUC | – | 0.0155 | – | – | –
AUAGUGUAAGGAUAUGUAGAGAGCUAGAAAAUACAAACAAUACAGAAGGUACAUGAGGAUCACCCAUGUGAUUG | – | – | 0.0144 | 0.0263 | –
GGUUUUUCUGUUAGGAUAUUUCAUGACAGGCGAUGAAAGAAGGAACAUGAGGAUCACCCAUGUGUUUGAGAUAA | – | – | 0.00957 | 0.0106 | –
GGAAUGUGAGGAUAUGUUAAGAAGGCGCGACGUUGGGAGACACAGAAGGCACAUGAGGAUCACCCAUGUUAUGA | – | – | 0.0232 | 0.0311 | –
CACGAUCGUGAAGGAUAUCGACAUGAGGAUCACCCAUGUUACUCUUACAUCUAUGGUUCAAGUGCCGAGAAGGUCACAGAGGCA | – | – | 0.0138 | 0.018 | –
GCAGGACAUGAGGAUCACCCAUGUGAUACUAUGACAGGAUAUGAUUGAAAACUUACUAGAACAGAAGGGUCGUGUA | 0.0943 | 0.0345 | – | – | –
UCUCAUAUGGAAGGAUAUCAUACCUUGUCGAGAUGAGAAGGUCCGUAUGGACAUAACAUGAGGAUCACCCAUGUUUCUUGUGUU | 0.188 | 0.128 | – | – | –
